Reference: BindingDB's records for doi:10.1016/j.ejmech.2018.08.004 (The University of Queensland, 2018)

Key:
[1] = biological target: T1, Tartrate-resistant acid phosphatase type 5 (Sus scrofa, UniProt P09889); assay: Competitive inhibition of pig purple acid phosphatase Fe(3)Fe(2) state assessed as enzyme-inhibitor complex using pNPP as substrate by UV/Vis spectrophotometric method
T1 sequence (P09889 whole entry): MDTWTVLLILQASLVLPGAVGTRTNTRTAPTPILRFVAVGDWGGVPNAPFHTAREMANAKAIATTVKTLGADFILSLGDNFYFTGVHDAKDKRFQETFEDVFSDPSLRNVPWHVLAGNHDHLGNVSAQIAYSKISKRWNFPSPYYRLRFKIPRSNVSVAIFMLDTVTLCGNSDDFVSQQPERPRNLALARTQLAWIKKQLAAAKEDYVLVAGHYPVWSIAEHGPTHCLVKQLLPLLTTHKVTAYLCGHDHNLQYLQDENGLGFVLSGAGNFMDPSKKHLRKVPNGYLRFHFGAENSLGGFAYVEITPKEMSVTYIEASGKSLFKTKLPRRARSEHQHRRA
Summary of the method: (§1)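 Pig PAP was from sow uterine fluid and pre-reduced to Fe(III)Fe(II) with 0.77 mM β-mercaptoethanol (10 min, 37 °C); rkbPAP was purified from red kidney beans. Assays ran at 25 °C, pH 4.9 (0.1 M acetate, 25% DMSO) with 12 nM enzyme, pNPP 1–12.5 mM and inhibitor 50–300 μM. p-Nitrophenol was read at 405 nm. Kic and Kiuc came from non-linear fit to the general inhibition equation.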

[2] = biological target: T2, Fe(3+)-Zn(2+) purple acid phosphatase (Phaseolus vulgaris, UniProt P80366); assay: Competitive inhibition of red kidney bean purple acid phosphatase Fe(3)Fe(2) state assessed as enzyme-inhibitor complex using pNPP as substrate by UV/Vis spectrophotometric method; summary of the method: as §1
T2 sequence (P80366 whole entry): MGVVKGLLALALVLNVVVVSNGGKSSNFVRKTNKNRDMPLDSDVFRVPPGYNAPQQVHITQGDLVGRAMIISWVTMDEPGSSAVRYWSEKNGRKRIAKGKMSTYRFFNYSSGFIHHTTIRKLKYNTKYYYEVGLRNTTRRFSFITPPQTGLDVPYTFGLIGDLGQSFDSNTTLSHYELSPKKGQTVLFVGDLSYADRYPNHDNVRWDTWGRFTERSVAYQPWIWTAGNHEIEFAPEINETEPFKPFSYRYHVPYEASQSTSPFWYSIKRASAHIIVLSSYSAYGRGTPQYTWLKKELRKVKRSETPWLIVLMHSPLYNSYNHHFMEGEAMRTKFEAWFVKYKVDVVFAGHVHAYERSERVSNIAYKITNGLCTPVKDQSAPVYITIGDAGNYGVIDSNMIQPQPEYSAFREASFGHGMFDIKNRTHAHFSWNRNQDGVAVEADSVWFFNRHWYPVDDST

Row | Ki [1] [µM] | Ki [2] [µM] | Structure (SMILES)
1 | 190 | – | O=C(O)c1csc(-c2ccccc2)n1
2 | 49 | 530 | O=C(O)c1csc(-c2ccc(Cl)cc2)n1
3 | 120 | 400 | COc1ccc(-c2nc(C(=O)O)cs2)cc1
4 | 630 | 920 | O=C(O)c1csc(-c2ccccc2Cl)n1

Row | Structure (SMILES) | Ki [1] [µM] | Ki [2] [µM]
5 | O=C(O)c1csc(-c2cccc3ccccc23)n1 | 33 | 185
6 | Cc1ccc(-c2nc(C(=O)O)cs2)cc1 | 42 | 340
